Laboratory results as given in ChEMBL document CHEMBL3124806, “Imidazopyridine-fused [1,3]-diazepinones: synthesis and antiproliferative activity” (Eur J Med Chem, 2014).

Key:
Assay type in all cases: functional
[1] = Cytotoxicity against human UACC257 cells assessed as cell growth at 10 uM after 48 hrs by SRB assay relative to untreated control; conditions: UACC-257, 48 h, read-out: Activity
In short: (§1)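 NCI-60 single-dose screen. Compounds were added to the cultures at 10 μM and incubated for 48 h. The end point was sulforhodamine B protein staining read spectrophotometrically. Growth is reported as percent of untreated control cells.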

NCI-H226 = test: Cytotoxicity against human NCI-H226 cells assessed as cell growth at 10 uM after 48 hrs by SRB assay relative to untreated control; conditions: NCI-H226, 48 h, read-out: Activity
In short: (§2)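 NCI-60 one-dose screen: each agent added at 10 µM, cultures incubated 48 h. Endpoint by sulforhodamine B protein-binding dye read spectrophotometrically; growth expressed as percent of untreated control cells.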

SR = test: Cytotoxicity against human SR cells assessed as cell growth at 10 uM after 48 hrs by SRB assay relative to untreated control; conditions: read-out: Activity; in short: as §1
SNB-19 = test: Cytotoxicity against human SNB19 cells assessed as cell growth at 10 uM after 48 hrs by SRB assay relative to untreated control; conditions: SNB-19, 48 h, read-out: Activity; in short: as §1
SNB-75 = test: Cytotoxicity against human SNB75 cells assessed as cell growth at 10 uM after 48 hrs by SRB assay relative to untreated control; conditions: SNB-75, 48 h, read-out: Activity; in short: as §1
NCI-H460 = test: Cytotoxicity against human NCI-H460 cells assessed as cell growth at 10 uM after 48 hrs by SRB assay relative to untreated control; conditions: NCI-H460, 48 h, read-out: Activity; in short: as §2
SW-620 = test: Cytotoxicity against human SW620 cells assessed as cell growth at 10 uM after 48 hrs by SRB assay relative to untreated control; conditions: SW-620, 48 h, read-out: Activity; in short: as §1
KM12 = test: Cytotoxicity against human KM12 cells assessed as cell growth at 10 uM after 48 hrs by SRB assay relative to untreated control; conditions: KM12, 48 h, read-out: Activity
In short: (§3)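 NCI-60 panel screen at a single concentration of 10 μM with 48 h incubation. Cell density measured by sulforhodamine B protein-binding dye and read spectrophotometrically. Growth expressed as percent of untreated control cells.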

NCI-H322M = test: Cytotoxicity against human NCI-H322M cells assessed as cell growth at 10 uM after 48 hrs by SRB assay relative to untreated control; conditions: read-out: Activity; in short: as §2
MDA-MB-231 = test: Cytotoxicity against human MDA-MB-231 cells assessed as cell growth at 10 uM after 48 hrs by SRB assay relative to untreated control; conditions: MDA-MB-231, 48 h, read-out: Activity; in short: as §2
PC-3 = test: Cytotoxicity against human PC3 cells assessed as cell growth at 10 uM after 48 hrs by SRB assay relative to untreated control; conditions: PC-3, 48 h, read-out: Activity; in short: as §2
U-251 = test: Cytotoxicity against human U251 cells assessed as cell growth at 10 uM after 48 hrs by SRB assay relative to untreated control; conditions: U-251, 48 h, read-out: Activity; in short: as §1
BT-549 = test: Cytotoxicity against human BT549 cells assessed as cell growth at 10 uM after 48 hrs by SRB assay relative to untreated control; conditions: BT-549, 48 h, read-out: Activity; in short: as §3
HCT-15 = test: Cytotoxicity against human HCT15 cells assessed as cell growth at 10 uM after 48 hrs by SRB assay relative to untreated control; conditions: HCT-15, 48 h, read-out: Activity; in short: as §3
HT-29 = test: Cytotoxicity against human HT-29 cells assessed as cell growth at 10 uM after 48 hrs by SRB assay relative to untreated control; conditions: HT-29, 48 h, read-out: Activity; in short: as §3
NCI-H522 = test: Cytotoxicity against human NCI-H522 cells assessed as cell growth at 10 uM after 48 hrs by SRB assay relative to untreated control; conditions: NCI-H522, 48 h, read-out: Activity; in short: as §2
ACHN = test: Cytotoxicity against human ACHN cells assessed as cell growth at 10 uM after 48 hrs by SRB assay relative to untreated control; conditions: read-out: Activity; in short: as §3
COLO 205 = test: Cytotoxicity against human COLO205 cells assessed as cell growth at 10 uM after 48 hrs by SRB assay relative to untreated control; conditions: COLO 205, 48 h, read-out: Activity; in short: as §3
OVCAR-8 = test: Cytotoxicity against human OVCAR8 cells assessed as cell growth at 10 uM after 48 hrs by SRB assay relative to untreated control; conditions: OVCAR-8, 48 h, read-out: Activity; in short: as §2
CAKI-1 = test: Cytotoxicity against human Caki1 cells assessed as cell growth at 10 uM after 48 hrs by SRB assay relative to untreated control; conditions: CAKI-1, 48 h, read-out: Activity; in short: as §3
[2] = Cytotoxicity against human UO31 cells assessed as cell growth at 10 uM after 48 hrs by SRB assay relative to untreated control; conditions: UO-31, 48 h, read-out: Activity; in short: as §1
786-0 = test: Cytotoxicity against human […] cells assessed as cell growth at 10 uM after 48 hrs by SRB assay relative to untreated control; conditions: 786-0, 48 h, read-out: Activity; in short: as §3
[3] = Cytotoxicity against human OVCAR5 cells assessed as cell growth at 10 uM after 48 hrs by SRB assay relative to untreated control; conditions: OVCAR-5, 48 h, read-out: Activity; in short: as §2
RXF 393 = test: Cytotoxicity against human RXF393 cells assessed as cell growth at 10 uM after 48 hrs by SRB assay relative to untreated control; conditions: RXF 393, 48 h, read-out: Activity; in short: as §2
LOX IMVI = test: Cytotoxicity against human LOXIMVI cells assessed as cell growth at 10 uM after 48 hrs by SRB assay relative to untreated control; conditions: read-out: Activity; in short: as §3
UACC-62 = test: Cytotoxicity against human UACC62 cells assessed as cell growth at 10 uM after 48 hrs by SRB assay relative to untreated control; conditions: UACC-62, 48 h, read-out: Activity; in short: as §1
OVCAR-3 = test: Cytotoxicity against human OVCAR3 cells assessed as cell growth at 10 uM after 48 hrs by SRB assay relative to untreated control; conditions: OVCAR-3, 48 h, read-out: Activity; in short: as §2
MOLT-4 = test: Cytotoxicity against human MOLT4 cells assessed as cell growth at 10 uM after 48 hrs by SRB assay relative to untreated control; conditions: MOLT-4, 48 h, read-out: Activity; in short: as §2
MDA-MB-468 = test: Cytotoxicity against human MDA-MB-468 cells assessed as cell growth at 10 uM after 48 hrs by SRB assay relative to untreated control; conditions: MDA-MB-468, 48 h, read-out: Activity; in short: as §2
K562 = test: Cytotoxicity against human K562 cells assessed as cell growth at 10 uM after 48 hrs by SRB assay relative to untreated control; conditions: K562, 48 h, read-out: Activity; in short: as §3
MCF7 = test: Cytotoxicity against human MCF7 cells assessed as cell growth at 10 uM after 48 hrs by SRB assay relative to untreated control; conditions: MCF7, 48 h, read-out: Activity; in short: as §3

**Q.** With `C[C@@H]1NC(c2ccc(Br)cc2)=Nc2nc3ccccn3c2C1=O` as the compound, how does the growth at 10 µM [1] read?
**A.** 70%

**Q.** And the growth at 10 µM (NCI-H226)?
**A.** 68.3%

**Q.** What about the growth at 10 µM (SR) of the same compound?
**A.** 30%

**Q.** What about the growth at 10 µM (SNB-19) of the same compound?
**A.** 82.6%

**Q.** And the growth at 10 µM (SNB-75)?
**A.** 50.2%

**Q.** And the growth at 10 µM (NCI-H460)?
**A.** 32.5%

**Q.** What about the growth at 10 µM (SW-620) of the same compound?
**A.** 38%

**Q.** And the growth at 10 µM (KM12)?
**A.** 29.6%

**Q.** And the growth at 10 µM (NCI-H322M)?
**A.** 74%

**Q.** What about the growth at 10 µM (MDA-MB-231) of the same compound?
**A.** 52.7%

**Q.** And the growth at 10 µM (PC-3)?
**A.** 63.2%

**Q.** And the growth at 10 µM (U-251)?
**A.** 54%

**Q.** What about the growth at 10 µM (BT-549) of the same compound?
**A.** 49.3%

**Q.** And the growth at 10 µM (HCT-15)?
**A.** 30.8%

**Q.** And the growth at 10 µM (HT-29)?
**A.** 17.5%

**Q.** What about the growth at 10 µM (NCI-H522) of the same compound?
**A.** 34.8%

**Q.** And the growth at 10 µM (ACHN)?
**A.** 69.2%

**Q.** And the growth at 10 µM (COLO 205)?
**A.** 26.3%

**Q.** What about the growth at 10 µM (OVCAR-8) of the same compound?
**A.** 72.5%

**Q.** And the growth at 10 µM (CAKI-1)?
**A.** 44.1%

**Q.** And the growth at 10 µM [2]?
**A.** 62%

**Q.** And the growth at 10 µM (786-0)?
**A.** 83.1%

**Q.** What about the growth at 10 µM [3] of the same compound?
**A.** 82.4%

**Q.** And the growth at 10 µM (RXF 393)?
**A.** 68.2%

**Q.** What about the growth at 10 µM (LOX IMVI) of the same compound?
**A.** 52.4%

**Q.** What about the growth at 10 µM (UACC-62) of the same compound?
**A.** 49.2%

**Q.** And the growth at 10 µM (OVCAR-3)?
**A.** 17.3%

**Q.** What about the growth at 10 µM (MOLT-4) of the same compound?
**A.** 57.5%

**Q.** And the growth at 10 µM (MDA-MB-468)?
**A.** -0.5%

**Q.** What about the growth at 10 µM (K562) of the same compound?
**A.** 24.3%

**Q.** And the growth at 10 µM (MCF7)?
**A.** 20.9%
